Experimental data collected from several papers.
Protocols differ between the studies behind these lines.
Target: Serine/threonine-protein kinase 10 (STK10, Homo sapiens, UniProt O94804)

For Cc1nn(C)cc1-c1nc2c(N3CCN(Cc4ccc(Cl)cc4)CC3)c(Cl)cnc2[nH]1, the remaining binding was 100% (binding, competition with immobilised ligand; 1 µM).
CC(C)(C)c1cc(C=C(C#N)C#N)cc(Br)c1O gave a remaining activity of 95.4% (enzyme activity, inhibitor; 0.5 µM).
Cn1cncc1[C@@](O)(COc1ccc(C#N)cc1-c1ccc(OC(F)(F)F)cc1)c1ccc(C#N)cc1 has a remaining binding of 100% (cell-free assay, competition with immobilised ligand; 1 µM).
With COc1cc(Nc2ncc(F)c(Nc3ccc4c(n3)NC(=O)C(C)(C)O4)n2)cc(OC)c1OC the inhibition was 100% (binding; 10 µM).
Nc1ncc(-c2nc(N3CCOCC3)nc(N3CCOCC3)n2)c(C(F)F)n1 gave a remaining binding of 64% (binding, competition with immobilised ligand; 10 µM).
For O=c1[nH]c2ccccc2n1C1CCN(Cc2ccc(-c3[nH]c4cc5ncnc5cc4nc3-c3ccccc3)cc2)CC1, the remaining signal was 92.6% (cell-free assay; 0.5 µM).
COc1ncccc1-c1cnn2ccc(N3CCN(C(=O)OC(C)C)CC3)nc12 has a remaining binding of 63% (binding, competition with immobilised ligand; 1 µM).
With N#CC1(c2ccccn2)CCN(Cc2cc(C(=O)O)c(=O)n3ccccc23)CC1 the remaining binding was 100% (cell-free assay, competition with immobilised ligand; 1 µM).
